Source: ChEMBL document CHEMBL4364272, “Discovery of a Lead Triphenylethanamine Cholesterol Ester Transfer Protein (CETP) Inhibitor” (ACS Med Chem Lett, 2019)
Calls of active or inactive are those of the source. No cut-off for these calls is given here.

Experiments:
[1] = Volume of distribution at steady state in Sprague-Dawley rat at 1 mg/kg, iv or 10 mg/kg, po administered via gavage measured upto 24 hrs by LC-MS/MS; assay type: ADME, organism-based; conditions: in vivo, read-out: Vdss
Outline: (§1)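 Single IV and oral doses: rat 1 mg/kg IV and 10 mg/kg PO; mouse 5 mg/kg IV and 10 mg/kg PO; monkey 1 mg/kg IV and 5 mg/kg PO. IV vehicle was 10% Cremophor/10% EtOH/80% H2O for rodents and 70% PEG-400/10% EtOH/20% H2O for monkey. Oral vehicle was 15% Miglyol 812/30% Capmul MCM/15% Triacetin/40% Cremophor RH40, or the Cremophor vehicle for rat. Vss, Cl, t1/2 and %F were derived.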

Mus musculus = experiment: In vivo inhibition of CETP in hCETP/apoB-100 dual transgenic mouse assessed as reduction in [3H]-CE transfer at 0.5 mg/kg, po administered via gavage measured after 2 to 8 hrs by radioactivity based assay; assay type: functional, organism-based
[2] = Clearance in Balb/c mouse at 5 mg/kg, iv or 10 mg/kg, po administered via gavage measured upto 24 hrs by LC-MS/MS; assay type: ADME, organism-based; conditions: in vivo; outline: as §1
[3] = Clearance in cynomolgus monkey at 1 mg/kg, iv or 5 mg/kg, po administered via gavage measured upto 24 hrs by LC-MS/MS; assay type: ADME, organism-based, Macaca fascicularis; conditions: in vivo; outline: as §1
[4] = Toxicity in telemetered rat assessed as effect on locomotor activity at 2.5 mg/kg administered as iv infusion for 5 mins followed by 7.5 mg/kg, iv infusion for 55 mins; assay type: organism-based; conditions: in vivo
Outline: (§2)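 Rats were telemetered and given a total of 10 mg/kg IV: 2.5 mg/kg infused over 5 min, then 7.5 mg/kg infused over 55 min (n = 7). Mean, systolic and diastolic BP, heart rate and locomotor activity were monitored, and the observed Cmax was recorded.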

[5] = Volume of distribution at steady state in cynomolgus monkey at 1 mg/kg, iv or 5 mg/kg, po administered via gavage measured upto 24 hrs by LC-MS/MS; assay type: ADME, organism-based, Macaca fascicularis; conditions: in vivo, read-out: Vdss; outline: as §1
[6] = Half life in Sprague-Dawley rat at 1 mg/kg, iv or 10 mg/kg, po administered via gavage measured upto 24 hrs by LC-MS/MS; assay type: ADME, organism-based; conditions: in vivo; outline: as §1
[7] = Stability in mouse liver microsomes assessed as parent compound remaining at 50 uM preincubated for 5 to 7 mins followed by NADPH addition and measured 10 mins post-dose by LC-MS/MS; assay type: ADME, Microsome; conditions: read-out: Stability
[8] = Oral bioavailability in Sprague-Dawley rat at 10 mg/kg administered via gavage measured upto 24 hrs by LC-MS/MS; assay type: ADME, organism-based; conditions: in vivo; outline: as §1
CYP11B2 = experiment: Effect on CYP11B2 gene expression in human NCI-H295R cells at 10 uM measured after 24 hrs relative to control; assay type: ADME, cell-based; conditions: read-out: FC
Outline: (§3)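 H295R cells were incubated for 24 h with test agent at 10 μM or angiotensin-II at 0.1 μM. CYP11B1 and CYP11B2 mRNA levels were measured and expressed as fold of control.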

[9] = biological target: T1, Cholesteryl ester transfer protein (Homo sapiens, UniProt P11597); experiment: Inhibition of CETP in human whole plasma assessed as reduction in [3H]-CE/HDL transfer incubated for 2.5 hrs by topcount scintillation counting assay; assay type: cell-free
T1 sequence (P11597 whole entry): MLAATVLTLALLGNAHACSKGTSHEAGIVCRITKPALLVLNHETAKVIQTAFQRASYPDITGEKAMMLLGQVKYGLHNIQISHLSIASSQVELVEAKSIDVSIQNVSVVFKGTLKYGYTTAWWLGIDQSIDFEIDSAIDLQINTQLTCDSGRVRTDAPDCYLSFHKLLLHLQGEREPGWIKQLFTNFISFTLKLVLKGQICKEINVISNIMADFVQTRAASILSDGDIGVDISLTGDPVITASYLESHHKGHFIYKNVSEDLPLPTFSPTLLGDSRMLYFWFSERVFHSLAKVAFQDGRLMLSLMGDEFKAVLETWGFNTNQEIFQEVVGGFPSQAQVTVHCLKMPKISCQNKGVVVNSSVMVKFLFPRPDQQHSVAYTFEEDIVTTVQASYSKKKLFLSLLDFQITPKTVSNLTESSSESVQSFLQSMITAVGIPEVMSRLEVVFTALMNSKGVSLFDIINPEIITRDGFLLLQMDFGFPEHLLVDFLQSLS
Outline: (§4)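 CETP activity was measured by scintillation proximity assay and by human whole plasma assay. Each was run in duplicate at six concentrations, and the mean values were used to calculate IC50.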

[10] = Cardiac toxicity in telemetered rat assessed as change in diastolic blood pressure at 2.5 mg/kg administered as iv infusion for 5 mins followed by 7.5 mg/kg, iv infusion for 55 mins; assay type: organism-based; conditions: in vivo; outline: as §2
Hamster = experiment: In vivo inhibition of CETP in hamster assessed as increase in HDL cholesterol at 10 mg/kg, po qd administered for 7 days measured 6 hrs post-dose on every other day by FPLC analysis relative to control; assay type: functional; conditions: Cricetinae
Outline: (§5)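 Hamsters received 10 mg/kg. Plasma cholesterol profiles were resolved by FPLC to give HDL cholesterol change, and plasma exposure was measured.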

[11] = Volume of distribution at steady state in Balb/c mouse at 5 mg/kg, iv or 10 mg/kg, po administered via gavage measured upto 24 hrs by LC-MS/MS; assay type: ADME, organism-based; conditions: in vivo, read-out: Vdss; outline: as §1
[12] = Half life in cynomolgus monkey at 1 mg/kg, iv or 5 mg/kg, po administered via gavage measured upto 24 hrs by LC-MS/MS; assay type: ADME, organism-based, Macaca fascicularis; conditions: in vivo; outline: as §1
CYP11B1 = experiment: Effect on CYP11B1 gene expression in human NCI-H295R cells at 10 uM measured after 24 hrs relative to control; assay type: ADME, cell-based; conditions: read-out: FC; outline: as §3
[13] = Oral bioavailability in cynomolgus monkey at 5 mg/kg administered via gavage measured upto 24 hrs by LC-MS/MS; assay type: ADME, organism-based, Macaca fascicularis; conditions: in vivo; outline: as §1
[14] = biological target: Voltage-gated inwardly rectifying potassium channel KCNH2 (Homo sapiens, UniProt Q12809); experiment: Inhibition of human ERG expressed in HEK293 cells by flux assay
[15] = Oral bioavailability in Balb/c mouse at 10 mg/kg measured upto 24 hrs by LC-MS/MS; assay type: ADME, organism-based; conditions: in vivo; outline: as §1
[16] = Plasma concentration in hamster at 10 mg/kg, po qd administered for 7 days; assay type: ADME, organism-based; conditions: cricetinae; outline: as §5
[17] = Half life in Balb/c mouse at 5 mg/kg, iv or 10 mg/kg, po administered via gavage measured upto 24 hrs by LC-MS/MS; assay type: ADME, organism-based; conditions: in vivo; outline: as §1
[18] = Cmax in telemetered rat at 2.5 mg/kg administered as iv infusion for 5 mins followed by 7.5 mg/kg, iv infusion for 55 mins; assay type: ADME, organism-based; parameters: dose 2.5 mg/kg, route intravenous; conditions: in vivo; outline: as §2
[19] = biological target: T2, Cholesteryl ester transfer protein (Homo sapiens) (UniProt P11597); experiment: Potency index, ratio of torcetrapib IC50 to test compound IC50 for inhibition of CETP in human whole plasma; assay type: cell-free
T2 sequence (whole entry): T1 sequence (P11597 whole entry)

[20] = Clearance in Sprague-Dawley rat at 1 mg/kg, iv or 10 mg/kg, po administered via gavage measured upto 24 hrs by LC-MS/MS; assay type: ADME, organism-based; conditions: in vivo; outline: as §1
[21] = Cardiac toxicity in telemetered rat assessed as change in heart rate at 2.5 mg/kg administered as iv infusion for 5 mins followed by 7.5 mg/kg, iv infusion for 55 mins; assay type: organism-based; conditions: in vivo; outline: as §2
[22] = biological target: T1, Cholesteryl ester transfer protein; experiment: Inhibition of human recombinant CETP assessed as reduction in [3H]CE/HDL transfer incubated for 4 hrs by scintillation proximity assay; outline: as §4
[23] = Stability in human liver microsomes assessed as parent compound remaining at 50 uM preincubated for 5 to 7 mins followed by NADPH addition and measured 10 mins post-dose by LC-MS/MS; assay type: ADME, Microsome; conditions: read-out: Stability
[24] = Cardiac toxicity in telemetered rat assessed as change in systolic blood pressure at 2.5 mg/kg administered as iv infusion for 5 mins followed by 7.5 mg/kg, iv infusion for 55 mins; assay type: organism-based; conditions: in vivo; outline: as §2

Chain of Voltage-gated inwardly rectifying potassium channel KCNH2 (Q12809 whole entry): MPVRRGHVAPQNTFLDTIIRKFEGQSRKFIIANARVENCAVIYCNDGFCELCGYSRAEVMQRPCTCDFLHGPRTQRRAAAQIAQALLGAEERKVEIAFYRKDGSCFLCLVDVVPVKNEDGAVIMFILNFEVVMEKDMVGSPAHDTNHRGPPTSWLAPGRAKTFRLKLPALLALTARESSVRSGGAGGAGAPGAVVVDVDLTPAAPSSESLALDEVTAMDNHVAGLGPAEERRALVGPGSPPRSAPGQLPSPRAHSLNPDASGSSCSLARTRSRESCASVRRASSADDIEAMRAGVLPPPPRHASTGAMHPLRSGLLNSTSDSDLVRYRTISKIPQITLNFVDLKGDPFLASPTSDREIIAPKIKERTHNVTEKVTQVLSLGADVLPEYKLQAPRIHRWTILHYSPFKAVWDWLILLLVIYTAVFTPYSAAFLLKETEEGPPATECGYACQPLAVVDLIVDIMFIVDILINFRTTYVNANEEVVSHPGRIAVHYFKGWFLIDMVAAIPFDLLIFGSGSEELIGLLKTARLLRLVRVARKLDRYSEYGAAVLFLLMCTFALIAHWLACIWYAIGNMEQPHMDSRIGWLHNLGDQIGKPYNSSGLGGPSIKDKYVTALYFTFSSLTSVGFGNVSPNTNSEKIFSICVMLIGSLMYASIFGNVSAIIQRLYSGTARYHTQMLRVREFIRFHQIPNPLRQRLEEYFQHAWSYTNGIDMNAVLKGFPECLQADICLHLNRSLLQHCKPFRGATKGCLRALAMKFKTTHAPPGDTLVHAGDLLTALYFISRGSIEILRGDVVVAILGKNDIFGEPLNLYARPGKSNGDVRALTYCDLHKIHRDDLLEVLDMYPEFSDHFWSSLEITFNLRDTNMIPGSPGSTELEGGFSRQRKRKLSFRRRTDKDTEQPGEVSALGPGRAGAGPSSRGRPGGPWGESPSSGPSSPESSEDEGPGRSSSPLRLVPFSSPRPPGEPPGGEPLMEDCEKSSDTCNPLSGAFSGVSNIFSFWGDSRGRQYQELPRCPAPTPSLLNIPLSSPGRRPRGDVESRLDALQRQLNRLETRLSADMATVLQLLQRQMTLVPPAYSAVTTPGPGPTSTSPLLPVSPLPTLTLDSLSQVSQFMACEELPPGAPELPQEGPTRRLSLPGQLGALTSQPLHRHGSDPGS

Compound: NC(C(=O)N[C@@](Cc1ccccc1)(c1cc(F)cc(OC(F)(F)C(F)F)c1)c1ccc(F)c(OC2CC2)c1)C(O)(C(F)(F)F)C(F)(F)F (stereo partly drawn)
- Vd [1]: 1.5 L/kg
- inhibition (Mus musculus): Active
- clearance [2]: 1.9 mL/min/kg
- clearance [3]: 0.7 mL/min/kg
- Activity [4]: Non-Toxic
- Vd [5]: 3.7 L/kg
- half-life [6]: 25 h
- remaining at 10 min, 50 µM [7]: 100%
- bioavailability [8]: 39%
- fold induction at 24 h, 10 µM (CYP11B2): 0.9 to 2.1
- IC50 [9]: 0.062 µM
- Activity [10]: Non-Toxic
- inhibition in vivo at 10 mg/kg (Hamster): 32%
- Vd [11]: 0.4 L/kg
- half-life [12]: 69 h
- fold induction at 24 h, 10 µM (CYP11B1): 1.3
- bioavailability [13]: 27%
- IC50 [14]: > 80 µM
- bioavailability [15]: 18%
- concentration at 168 h [16]: 0.9 µM
- half-life [17]: 5 h
- Cmax [18]: 23.5 µM
- Ratio IC50 [19]: 2
- clearance [20]: 2.9 mL/min/kg
- Activity [21]: Non-Toxic
- IC50 [22]: 0.002 µM
- remaining at 10 min, 50 µM [23]: 100%
- Activity [24]: Non-Toxic
